The target in experiment [1] is T1, Human immunodeficiency virus type 1 integrase (Human immunodeficiency virus 1, UniProt Q7ZJM1). Description: (§1) Inhibitory activity against HIV-1 integrase. The gist of the method: (§2)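 Purified recombinant wild-type HIV-1 integrase, 200 nM final, preincubated with inhibitor for 30 min at 30 °C. Buffer: 25 mM MOPS pH 7.2, 7.5 mM MnCl2, 50 mM NaCl, 10% DMSO, 10% glycerol, BSA, DTT, 2-mercaptoethanol. Then 20 nM 5'-32P-labeled 21mer U5 duplex added for 60 min. Products run on denaturing 20% polyacrylamide gel and quantified by phosphorimager.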
T1 sequence (Q7ZJM1 whole entry): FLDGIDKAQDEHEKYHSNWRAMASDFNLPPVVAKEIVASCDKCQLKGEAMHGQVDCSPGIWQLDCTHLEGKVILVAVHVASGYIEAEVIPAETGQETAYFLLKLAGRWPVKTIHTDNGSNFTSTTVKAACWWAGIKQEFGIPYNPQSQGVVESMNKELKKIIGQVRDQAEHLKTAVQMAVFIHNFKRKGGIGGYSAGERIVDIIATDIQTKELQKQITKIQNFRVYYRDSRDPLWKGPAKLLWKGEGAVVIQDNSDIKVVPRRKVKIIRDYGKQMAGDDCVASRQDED

Experiment [2] has as its target T1, Human immunodeficiency virus type 1 integrase. Described as §1. The gist of the method: as §2
This is another data set of the same source.

For experiment [3], the target named is T2, Human immunodeficiency virus type 1 protease (Human immunodeficiency virus 1, UniProt Q72874). Description: Inhibitory activity against HIV-1 protease.
Experiment [4] relates to CCRF-CEM. In words: Inhibitory activity against HIV-1 infected CEM cells. The format is functional, cell-based. The conditions noted are these: Homo sapiens.
The next experiment addresses T3, DNA topoisomerase 1 (Homo sapiens, UniProt P11387).
T3 sequence (P11387 whole entry): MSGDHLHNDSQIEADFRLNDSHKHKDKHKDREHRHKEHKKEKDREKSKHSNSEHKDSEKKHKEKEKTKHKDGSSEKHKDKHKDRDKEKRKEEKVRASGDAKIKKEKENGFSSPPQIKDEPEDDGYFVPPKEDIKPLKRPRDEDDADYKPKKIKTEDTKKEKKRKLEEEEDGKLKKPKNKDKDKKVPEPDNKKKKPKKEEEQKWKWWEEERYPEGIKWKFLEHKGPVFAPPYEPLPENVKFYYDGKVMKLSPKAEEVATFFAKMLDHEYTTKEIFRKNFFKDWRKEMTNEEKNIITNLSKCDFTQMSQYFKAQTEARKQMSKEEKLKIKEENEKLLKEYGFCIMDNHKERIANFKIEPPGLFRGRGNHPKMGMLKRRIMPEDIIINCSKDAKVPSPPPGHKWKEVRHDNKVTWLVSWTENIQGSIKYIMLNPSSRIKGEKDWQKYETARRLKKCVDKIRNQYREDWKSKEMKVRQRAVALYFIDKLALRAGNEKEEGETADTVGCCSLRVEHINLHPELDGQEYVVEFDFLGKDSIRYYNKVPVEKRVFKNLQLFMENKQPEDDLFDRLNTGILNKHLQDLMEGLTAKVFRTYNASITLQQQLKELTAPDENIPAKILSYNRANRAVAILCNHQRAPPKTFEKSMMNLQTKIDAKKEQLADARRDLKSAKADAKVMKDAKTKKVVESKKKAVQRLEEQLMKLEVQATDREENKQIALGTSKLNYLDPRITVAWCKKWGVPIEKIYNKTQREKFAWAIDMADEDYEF
In words: Inhibitory activity against topoisomerase I. The gist of the method:
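Eukaryotic topoisomerase I on a duplex oligonucleotide with a single strong cleavage site, 3'-end labeled with α-[32P]cordycepin. Scored both for induction of cleavable complexes and for blocking camptothecin-induced complexes. Stopped with 0.5% SDS, proteinase K 60 min at 50 °C, denaturing 16% PAGE.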

The test system of experiment [5] is Feline immunodeficiency virus. Description: Inhibitory activity against feline was measured immunodeficiency virus (FIV) using 3'-processing (3'-proc) assay.. The format is functional. Summed up: (§3)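 Recombinant FIV or SIV integrase, 600 nM final, preincubated 30 min at 30 °C with inhibitor in Mn2+/MOPS pH 7.2 buffer with 10% DMSO. 20 nM 5'-32P-labeled 21mer duplex added and incubated 60 min. The 3'-processed 19mer was resolved on denaturing 20% polyacrylamide gel and quantified by phosphorimager.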

Experiment [6] concerns the target T4, Human immunodeficiency virus type 2 integrase (Human immunodeficiency virus 2, UniProt P89582).
T4 sequence (P89582 whole entry): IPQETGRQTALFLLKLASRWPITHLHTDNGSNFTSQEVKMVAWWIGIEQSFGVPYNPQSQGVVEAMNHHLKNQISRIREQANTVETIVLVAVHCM
In words: Inhibitory activity against HIV-2 Integrase was measured using 3'-processing (3'-proc) assay. Summed up: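 HIV-2 integrase, 200 nM final, preincubated 30 min at 30 °C with inhibitor in Mn2+/MOPS pH 7.2 buffer containing 10% DMSO. 3'-processing started with 20 nM 5'-32P-labeled 21mer duplex substrate and run 60 min more. Denaturing 20% PAGE, phosphorimager quantitation of the 19mer product.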

Experiment [7] addresses T2, Human immunodeficiency virus type 1 protease. Description: Inhibitory activity against HIV-1 Protease.
The test system of experiment [8] is Simian immunodeficiency virus. In words: Inhibitory activity against simian was measured immunodeficiency virus (SIV) using 3'-processing (3'-proc). Type of experiment: functional. The gist of the method:
as §3

In experiment [9] the test system is CCRF-CEM. In words: Inhibitory activity against HIV-1 infected CEM cells; inactive. Type of experiment: functional, cell-based, Homo sapiens.

pIC50: −log10 of the molar value.

Consider `O=C1C(O)=C(C(C2=C(O)C(=O)c3ccccc3C2=O)c2ccc(Cl)c(Cl)c2)C(=O)c2ccccc21`, for which the negative logarithm of the IC50 (pIC50) – broadly, −log10 of the IC50, conventionally taken in molar units – in experiment [1] is 4.28; in [2], 4.05.

For the molecule `COc1ccc2c(O)c(S(=O)(=O)c3ccc(C)cc3)c(=O)oc2c1`, the pIC50 in experiment [1], in experiment [2] and in experiment [3] was less than 4.00 each time.

`CCCCCCc1cc2c(cc1O)OC(=O)C(C(c1ccccc1)c1c(O)oc3cc(O)c(CCCCCC)cc3c1=O)C2O` (configuration not stated): the pIC50 in experiment [1] was 4.92; in [2] it was 4.98; in experiment [3], 6.49.

Consider `CCOC(=O)C(C1=C(O)C(=O)c2ccccc2C1=O)C1=C(O)C(=O)c2ccccc2C1=O`, for which the pIC50 in [1] was 4.22; in experiment [2], 4.04.

As to `CC(C1=C(O)C(=O)c2ccccc2C1=O)C1=C(O)C(=O)c2ccccc2C1=O`, the pIC50 in experiment [1] and in experiment [2] was less than 4.00 in each case.

For the molecule `O=C(c1cccc([N+](=O)[O-])c1)c1c(O)oc2ccccc2c1=O`, the negative logarithm of the IC50 (pIC50) in experiment [1], in [2] and in experiment [3] was less than 4.00 throughout.

Consider `O=C1C(O)=C(C(C2=C(O)C(=O)c3ccccc3C2=O)c2ccc(Cl)cc2)C(=O)c2ccccc21`, for which the pIC50 in experiment [1] and in experiment [2] was less than 4.00 each time.

As to `O=C(NC1=C(Cl)C(=O)c2ccccc2C1=O)C(=O)c1c(O)c2ccccc2oc1=O`, the pIC50 in experiment [1], in [2] and in experiment [3] was less than 4.00 in each case.

Turning to `CCOC(=O)C(c1c(O)c2ccccc2oc1=O)c1c(O)c2ccccc2oc1=O` [ETHYL BISCOUMACETATE], the negative-log IC50 (pIC50) in experiment [1], in experiment [2] and in experiment [3] was less than 4.00 throughout.

As to `O=C(c1ccc(Cl)cc1)c1c(O)c2ccccc2oc1=O`, the negative logarithm of the IC50 (pIC50) in experiment [1], in [2] and in experiment [3] was less than 4.00 throughout.

As to `O=C(SCc1c(O)c2ccccc2oc1=O)c1ccccc1`, the negative-log IC50 (pIC50) in experiment [1], in experiment [2] and in [3] was less than 4.00 throughout.

For `O=C1C(O)=C(C(C2=C(O)C(=O)c3ccccc3C2=O)c2ccccc2)C(=O)c2ccccc21`, the values for the pIC50 in [1] and in experiment [2] were 4.32 and 4.17, respectively.

For the molecule `O=C1Oc2ccccc2C(O)C1Sc1c(O)oc2ccccc2c1=O` (configuration not stated), the pIC50 was 4.00 in experiment [1], 4.10 in experiment [2] and 4.68 in [3].

Regarding `O=c1c(C(c2ccc3c(c2)OCO3)c2c(O)oc3ccccc3c2=O)c(O)oc2ccccc12`, the pIC50 in experiment [1] was 4.74; in [2] it was 4.33; in [3], 4.52.

As to `COc1ccc2c(O)c(S(=O)(=O)c3ccc(Cl)cc3)c(=O)oc2c1`, the pIC50 in experiment [1], in experiment [2] and in experiment [3] was less than 4.00 each time.

On to `O=c1oc2c(-c3ccccc3)cccc2c(O)c1-c1ccccc1`, for which the pIC50 in experiment [1] is less than 4.00; in experiment [2], less than 4.00; in [3] it was 4.89.

On to `O=C1C(=O)c2ccccc2C(O)=C1CSc1ccc(Cl)cc1`, for which the values for the pIC50 in experiment [1], in experiment [2] and in experiment [3] were less than 4.00, less than 4.00 and 4.30, respectively.

For `CN(C)c1ccc(C(C2=C(O)C(=O)c3ccccc3C2=O)C2=C(O)C(=O)c3ccccc3C2=O)cc1`, the pIC50 in [1] and in experiment [2] was less than 4.00 in each case.

Consider `O=C1C(=O)c2ccccc2C(O)=C1Cc1ccc(Cl)cc1`, for which the pIC50 is 4.25 in experiment [1], 4.04 in experiment [2] and 5.52 in [3].

In the case of `O=C1C(O)=C(C(C2=C(O)C(=O)c3ccccc3C2=O)c2ccc(Cl)cc2Cl)C(=O)c2ccccc21`, the values for the negative-log IC50 (pIC50) in [1], in experiment [2] and in experiment [3] were 4.40, 4.43 and 4.62, respectively.

For the molecule `O=c1oc2cccc(O)c2c(O)c1Cc1ccccc1`, the pIC50 in [1], in [2] and in [3] was less than 4.00 in each case.

Regarding `O=c1oc2ccccc2c(O)c1-c1ccccc1`, the negative logarithm of the IC50 (pIC50) in experiment [1] is less than 4.00; in [2], less than 4.00; in experiment [3] it was 4.49.

As to `CC(=O)Nc1ccc(C(C2=C(O)C(=O)c3ccccc3C2=O)C2=C(O)C(=O)c3ccccc3C2=O)cc1`, the negative-log IC50 (pIC50) in experiment [1] was 4.11; in experiment [2], 4.07.

In the case of `Cc1ccc(S(=O)(=O)N/N=C(/CCN2CCCC2)CC(c2ccccc2)c2c(O)oc3ccccc3c2=O)cc1` (configuration not stated), the pIC50 in [1], in experiment [2] and in experiment [3] was less than 4.00 in each case.

With `O=C1C(O)=C(C(C#Cc2ccccc2)C2=C(O)C(=O)c3ccccc3C2=O)C(=O)c2ccccc21`, the negative-log IC50 (pIC50) was 4.14 in experiment [1] and less than 4.00 in [2].

For the molecule `O=C1Oc2ccccc2C(O)C1Cc1c(O)oc2ccccc2c1=O` (configuration not stated), the pIC50 in [1], in experiment [2] and in experiment [3] was less than 4.00 each time.

With `O=C1C(=O)c2ccccc2C(O)=C1CCCC1CCC2CCCCC2C1` (configuration not stated), the negative-log IC50 (pIC50) in experiment [1] was less than 4.00; in experiment [2], less than 4.00; in experiment [3], 5.07.

`O=C1C(=O)c2ccccc2C(O)=C1Sc1ccccc1`: the pIC50 in [1], in experiment [2] and in experiment [3] was less than 4.00 throughout.

For the molecule `O=C1C(O)=C(C(CCc2ccccc2)C2=C(O)C(=O)c3ccccc3C2=O)C(=O)c2ccccc21`, the pIC50 was 4.05 in experiment [1] and 4.08 in experiment [2].

Turning to `CCOc1ccc(C(C2=C(O)C(=O)c3ccccc3C2=O)C2=C(O)C(=O)c3ccccc3C2=O)cc1OC`, the pIC50 in experiment [1] and in experiment [2] was less than 4.00 each time.

Consider `CC(C)c1cccc(C(C)C)c1NC(=O)C(=O)CC(=O)CC(c1ccccc1)c1c(O)oc2ccccc2c1=O` (configuration not stated), for which the figures for the pIC50 in experiment [1], in experiment [2] and in [3] were less than 4.00, less than 4.00 and 4.51, respectively.

Turning to `O=C1C=C(O)C(=O)c2ccccc21` [LAWSONE], the pIC50 in experiment [3] is less than 4.00.

Take `O=c1c(C(c2ccc(C(c3c(O)oc4ccccc4c3=O)c3c(O)oc4ccccc4c3=O)cc2)c2c(O)oc3ccccc3c2=O)c(O)oc2ccccc12`: the pIC50 in the experiment with CCRF-CEM [4] was 4.94; against DNA topoisomerase 1 it was 5.00; in experiment [5] it was 5.66; in experiment [1], 6.10; in [2], 5.82; in experiment [6], 6.00. Further, the pIC50 in experiment [7] is 5.77; in experiment [8], 5.64.

Regarding `O=C1C(O)=C(C(C2=C(O)C(=O)c3ccccc3C2=O)c2ccc(C(C3=C(O)C(=O)c4ccccc4C3=O)C3=C(O)C(=O)c4ccccc4C3=O)cc2)C(=O)c2ccccc21`, the negative logarithm of the IC50 (pIC50) was 4.22 against DNA topoisomerase 1, 5.57 in experiment [1], 5.12 in experiment [2] and 6.12 in experiment [7]. Also, the IC50 entry with CCRF-CEM [9] is reported as “Not Active”.

As for `CC(=O)c1cccc(NC(=O)C(=O)c2c(O)oc3ccccc3c2=O)c1`, the negative-log IC50 (pIC50) in experiment [1], in experiment [2] and in experiment [3] was less than 4.00 throughout.

`CCCCCCC/N=C1/C(=O)c2ccccc2C(O)=C1O`: the results for the negative-log IC50 (pIC50) in experiment [1], in experiment [2] and in experiment [3] were less than 4.00, less than 4.00 and 4.48, respectively.

Take `COc1cc(C(C2=C(O)C(=O)c3ccccc3C2=O)C2=C(O)C(=O)c3ccccc3C2=O)cc(OC)c1OC`: the negative-log IC50 (pIC50) in experiment [1] and in [2] was less than 4.00 each time.

For `COc1cc(C(C2=C(O)C(=O)c3ccccc3C2=O)C2=C(O)C(=O)c3ccccc3C2=O)cc(Br)c1O`, the pIC50 is 4.70 in experiment [1] and 4.49 in [2].
